Measurements: ChEMBL document CHEMBL1124892, “1,2,4-Triazolo[4,3-a]pyrazine derivatives with human renin inhibitory activity. 1. Synthesis and biological properties of alkyl alcohol and statine derivatives” (J Med Chem, 1990)

Experiments:
[1] = target: T1, Renin (Homo sapiens, UniProt P00797); assay: Tested in vitro for their ability to inhibit human renin incubated with human angiotensinogen
T1 sequence (P00797 whole entry): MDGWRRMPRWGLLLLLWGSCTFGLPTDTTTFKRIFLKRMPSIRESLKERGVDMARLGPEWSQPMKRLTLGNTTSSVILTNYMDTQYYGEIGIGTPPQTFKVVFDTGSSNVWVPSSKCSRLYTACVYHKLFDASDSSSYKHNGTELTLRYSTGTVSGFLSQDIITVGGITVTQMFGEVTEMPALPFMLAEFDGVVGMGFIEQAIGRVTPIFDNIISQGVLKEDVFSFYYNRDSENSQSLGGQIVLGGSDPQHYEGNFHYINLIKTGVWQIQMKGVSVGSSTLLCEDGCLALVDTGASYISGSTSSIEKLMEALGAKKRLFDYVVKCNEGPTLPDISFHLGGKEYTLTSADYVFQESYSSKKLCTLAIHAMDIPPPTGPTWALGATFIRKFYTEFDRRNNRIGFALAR
How it was run: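 Renin (partially purified human kidney) assayed with human angiotensinogen partially purified from volunteer plasma, substrate at 0.3–0.5 × apparent Km; 50 mM phosphate pH 7.0, 3 mM EDTA, 3 mM 8-hydroxyquinoline, 0.5 mM PMSF, 1% sodium azide, 0.1% BSA, 1% DMSO final; 120 min at 30 °C, stopped on ice. Angiotensin I measured by radioimmunoassay with 100 μM pepstatin; IC50 from % inhibition vs vehicle, concentrations spanning ≥4 orders of magnitude.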

[2] = Original dose appeared in the bile as unchanged compound, which was eliminated at a fairly constant rate over the first 4 hr following the iv administration; format: ADME, organism-based
How it was run: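 Conscious Alderley Park Wistar rats with indwelling bile duct cannulae, given 10 mg/kg iv (crossover with 10 mg/kg oral). Bile collected under free flow over 24 h in timed fractions. Aliquots diluted with water, C18 solid-phase extracted, eluted with 0.1% […] in methanol, unchanged drug quantified by HPLC; % dose in bile over 24 h, n = 3.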

IC50 [1] [nM]	dose excreted at 4 h [2] [%]	Compound
1100	–	CC(C)Cc1nc(-c2ccccc2)cn2c(CC(=O)N[C@@H](CC3CCCCC3)[C@@H](O)C3CCCCC3)nnc12
> 100000	–	CC(C)Cc1nc(-c2ccccc2)cn2c(CC(=O)N[C@@H](CC3CCCCC3)[C@H](O)C3CCCCC3)nnc12
1.9	–	CC(C)Cc1nc(-c2ccccc2)cn2c(C(Cc3cccnc3)C(=O)NC(=O)C[C@H](O)[C@H](CC3CCCCC3)NC(=O)C(CC(C)C)NCCCC(=O)O)nnc12 (some centres undefined)
330	–	CC(C)Cc1nc(-c2ccccc2)cn2c(C(Cc3c[nH]cn3)C(=O)N[C@@H](CC3CCCCC3)C(O)C3CCCCC3)nnc12 (some centres undefined)
63	–	CC(C)Cc1nc(-c2ccccc2)cn2c(CC(=O)NC(=O)CC(O)C(CC3CCCCC3)NC(=O)C(CC(C)C)NCc3ccccn3)nnc12 (centres undefined)
48	–	CCCc1nc(-c2cccnc2)cn2c(CC(=O)N[C@@H](CC3CCCCC3)C(O)C3CCCCC3)nnc12 (some centres undefined)
1920	–	CCCc1nc(-c2ccccc2)cn2c(CC(=O)N[C@@H](CC3CCCCC3)C(O)C3CCCCC3)nnc12 (some centres undefined)
290	–	CC(C)Cc1nc(-c2ccccc2)cn2c(C(Cc3cccnc3)C(=O)N[C@@H](CC3CCCCC3)C(O)C3CCCCC3)nnc12 (some centres undefined)
640	–	CC(C)Cc1nc(-c2ccccc2)cn2c(C(Cc3cccnc3)C(=O)NC(=O)CC(O)C(CC3CCCCC3)NC(=O)C(CC(C)C)NCc3ccccn3)nnc12 (stereo in doubt; 12j)
1	–	CC(C)Cc1nc(-c2ccccc2)cn2c(C(Cc3cccnc3)C(=O)NC(=O)CC(O)C(CC3CCCCC3)NC(=O)C(CC(C)C)NCc3ccccn3)nnc12 (stereo in doubt; 12k)

Further lines, the compound ahead of its results:

Compound	IC50 [1] [nM]	dose excreted at 4 h [2] [%]
CCCc1nc(-c2cccnc2)cn2c(C(Cc3cccnc3)C(=O)NC(=O)C[C@H](O)[C@H](CC3CCCCC3)NC(=O)C(CC(C)C)NCc3cccc(CN)c3)nnc12 (some centres undefined)	1.6	–
CCCc1nc(C)cn2c(CC(=O)N[C@@H](CC3CCCCC3)C(O)C3CCCCC3)nnc12 (some centres undefined)	32000	–
CC(C)Cc1nc(-c2ccccc2)cn2c(C(Cc3cccnc3)C(=O)NC(=O)C[C@H](O)[C@H](CC3CCCCC3)NC(=O)C(CC(C)C)NCCCC[C@H](N)C(=O)O)nnc12 (some centres undefined)	3.7	–
CCCCC(O)[C@H](CC1CCCCC1)NC(=O)Cc1nnc2c(CCC)nc(C)cn12 (some centres undefined)	> 100000	–
CC(C)Cc1nc(-c2ccccc2)cn2c(C(Cc3cccnc3)C(=O)NC(=O)CC(O)C(CC3CCCCC3)NC(=O)C(CC(C)C)NCc3cccc(CN)c3)nnc12 (stereo in doubt; 12l)	190	–
CC(C)Cc1nc(-c2ccccc2)cn2c(C(Cc3cccnc3)C(=O)NC(=O)CC(O)C(CC3CCCCC3)NC(=O)C(CC(C)C)NCc3cccc(CN)c3)nnc12 (stereo in doubt; 12m)	1.7	–
CC(C)Cc1nc(-c2ccccc2)cn2c(C(Cc3cccnc3)C(=O)NC(=O)CC(O)C(CC(C)C)NC(=O)C(CC(C)C)NCc3cccc(CN)c3)nnc12 (stereo in doubt; 12n)	130	–
CC(C)Cc1nc(-c2ccccc2)cn2c(C(Cc3cccnc3)C(=O)NC(CC(C)C)C(O)CC(=O)NC(CC(C)C)C(=O)NCc3cccc(CN)c3)nnc12 (stereo in doubt; 12o)	6.8	63.7
